Assay results: ChEMBL document CHEMBL1145787, “Synthesis and structure-activity relationship of N-substituted 4-arylsulfonylpiperidine-4-hydroxamic acids as novel, orally active matrix metalloproteinase inhibitors for the treatment of osteoarthritis” (J Med Chem, 2003)
One block for each compound: values may come before it.

Columns and labels:
[1] = molecular target: Matrix metalloproteinase-9 (Homo sapiens, UniProt P14780); experiment: In vitro inhibitory activity against matrix metalloprotease-9.
Matrix metalloproteinase-9, sequence (P14780 whole entry, the tested form may be a part): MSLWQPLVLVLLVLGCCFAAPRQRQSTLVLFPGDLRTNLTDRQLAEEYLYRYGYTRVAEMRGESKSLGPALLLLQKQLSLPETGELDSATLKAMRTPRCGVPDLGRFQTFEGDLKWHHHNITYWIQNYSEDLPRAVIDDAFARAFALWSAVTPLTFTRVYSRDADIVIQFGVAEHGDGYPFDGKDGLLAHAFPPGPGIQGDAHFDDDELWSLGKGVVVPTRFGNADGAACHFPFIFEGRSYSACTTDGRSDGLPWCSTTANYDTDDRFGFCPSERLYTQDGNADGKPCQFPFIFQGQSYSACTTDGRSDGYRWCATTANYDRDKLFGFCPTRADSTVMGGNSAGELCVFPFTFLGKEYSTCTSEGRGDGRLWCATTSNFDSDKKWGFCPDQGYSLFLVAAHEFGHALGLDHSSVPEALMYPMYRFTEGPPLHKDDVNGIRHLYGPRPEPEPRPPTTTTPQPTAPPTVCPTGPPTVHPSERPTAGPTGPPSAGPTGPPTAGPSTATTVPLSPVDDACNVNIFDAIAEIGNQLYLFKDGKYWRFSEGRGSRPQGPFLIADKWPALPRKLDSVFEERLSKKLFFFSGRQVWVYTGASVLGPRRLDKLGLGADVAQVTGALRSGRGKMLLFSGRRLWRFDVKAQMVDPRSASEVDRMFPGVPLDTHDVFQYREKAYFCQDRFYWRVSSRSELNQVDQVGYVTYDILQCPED

[2] = molecular target: T1, Disintegrin and metalloproteinase domain-containing protein 17 (Homo sapiens, UniProt P78536); experiment: Inhibition of Tumor necrosis factor alpha converting enzyme (TACE) at 10 uM
T1 sequence (P78536 whole entry, the tested form may be a part): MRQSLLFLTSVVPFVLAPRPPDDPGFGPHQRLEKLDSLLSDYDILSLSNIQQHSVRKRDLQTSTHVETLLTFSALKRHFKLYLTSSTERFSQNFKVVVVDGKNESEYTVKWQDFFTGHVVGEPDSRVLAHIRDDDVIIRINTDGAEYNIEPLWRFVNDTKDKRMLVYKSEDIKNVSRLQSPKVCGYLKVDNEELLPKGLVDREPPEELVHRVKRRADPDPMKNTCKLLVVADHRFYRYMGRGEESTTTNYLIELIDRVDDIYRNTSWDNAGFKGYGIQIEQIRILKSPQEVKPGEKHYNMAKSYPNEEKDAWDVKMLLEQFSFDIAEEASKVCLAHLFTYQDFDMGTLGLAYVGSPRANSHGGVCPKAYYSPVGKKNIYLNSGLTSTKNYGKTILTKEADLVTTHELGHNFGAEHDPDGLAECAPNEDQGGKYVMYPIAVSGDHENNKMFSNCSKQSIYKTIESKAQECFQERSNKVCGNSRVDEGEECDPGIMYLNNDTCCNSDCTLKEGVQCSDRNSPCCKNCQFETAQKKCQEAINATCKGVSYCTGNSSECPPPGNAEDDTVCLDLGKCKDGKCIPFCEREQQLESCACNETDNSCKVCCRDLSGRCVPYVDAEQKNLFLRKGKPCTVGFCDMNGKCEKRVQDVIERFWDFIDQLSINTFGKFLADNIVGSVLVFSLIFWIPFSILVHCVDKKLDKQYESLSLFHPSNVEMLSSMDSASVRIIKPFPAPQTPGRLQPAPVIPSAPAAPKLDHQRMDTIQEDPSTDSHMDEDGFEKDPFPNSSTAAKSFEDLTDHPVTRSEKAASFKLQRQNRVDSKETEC
Summary of the method: (§1)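 Dose–response curves were not generated when inhibition was below 60% at 10 μM.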

[3] = In vivo inhibitory activity against Matrix metalloprotease enzyme by dialysis implant assay, value is relative to activity of CGS-27023 (60+/-3) at 25 mg/kg. po; assay type: functional
Collagenase 3 = Collagenase 3 (Homo sapiens, UniProt P45452)
[4] = molecular target: T1, Disintegrin and metalloproteinase domain-containing protein 17; experiment: In vitro inhibitory activity against tumor necrosis factor alpha converting enzyme (TACE).
Interstitial collagenase = molecular target: T2, Interstitial collagenase (Homo sapiens, UniProt P03956); experiment: In vitro inhibitory activity against matrix metalloprotease-1
T2 sequence (P03956 whole entry): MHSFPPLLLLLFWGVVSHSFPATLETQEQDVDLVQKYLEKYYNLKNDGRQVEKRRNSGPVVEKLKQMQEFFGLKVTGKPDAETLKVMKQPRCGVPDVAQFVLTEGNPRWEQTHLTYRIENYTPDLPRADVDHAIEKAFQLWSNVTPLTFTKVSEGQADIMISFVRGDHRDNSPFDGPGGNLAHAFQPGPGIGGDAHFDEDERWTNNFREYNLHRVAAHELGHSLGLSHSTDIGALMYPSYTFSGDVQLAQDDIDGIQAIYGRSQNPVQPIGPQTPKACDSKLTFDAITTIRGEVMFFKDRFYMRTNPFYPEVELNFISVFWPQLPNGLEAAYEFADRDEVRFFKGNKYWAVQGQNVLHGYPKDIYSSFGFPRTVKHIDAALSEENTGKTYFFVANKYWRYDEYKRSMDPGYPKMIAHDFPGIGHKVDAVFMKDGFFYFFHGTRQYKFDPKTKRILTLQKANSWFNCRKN

[5] = In vivo inhibitory activity against Matrix metalloprotease enzyme by dialysis implant assay, value is relative to activity of CGS-27023 (60+/-2) at 25 mg/kg. po; assay type: functional
[6] = molecular target: T3, Interstitial collagenase (Homo sapiens) (UniProt P03956); experiment: Inhibition of Matrix metalloprotease-1 at 10 uM; summary of the method: as §1
T3 sequence (whole entry): T2 sequence (P03956 whole entry)

[7] = In vivo inhibitory activity against Matrix metalloprotease enzyme by dialysis implant assay, value is relative to activity of CGS-27023 (76+/-3) at 25 mg/kg. po; assay type: functional
[8] = In vivo inhibitory activity against Matrix metalloprotease enzyme by dialysis implant assay, value is relative to activity of CGS-27023 (74+/-2) at 25 mg/kg. po; assay type: functional
[9] = In vivo inhibition of Matrix metalloprotease enzyme by Sponge-wrapped cartilage assay, value is relative to activity of RS-130830 (23+/-3) at 10 mg/kg. po. bid; assay type: functional
[10] = In vivo inhibitory activity against Matrix metalloprotease enzyme by dialysis implant assay, value is relative to activity of CGS-27023 (61+/-3) at 25 mg/kg. po; assay type: functional
[11] = In vivo inhibitory activity against Matrix metalloprotease enzyme by dialysis implant assay, value are relative to activity of CGS-27023 (64+/-3) at 25 mg/kg. po; assay type: functional
[12] = In vivo inhibitory activity against Matrix metalloprotease enzyme by dialysis implant assay, value are relative to activity of CGS-27023 (67+/-3) at 25 mg/kg. po; assay type: functional
[13] = In vivo inhibition of Matrix metalloprotease enzyme by Sponge-wrapped cartilage assay, compared to activity of RS-130830 (20+/-2) at 5 mg/kg. po. bid; assay type: functional
[14] = In vivo inhibition of Matrix metalloprotease enzyme by Sponge-wrapped cartilage assay, value is relative to activity of RS-130830 (40+/-3) at 10 mg/kg. po. bid; assay type: functional
[15] = In vivo inhibitory activity against Matrix metalloprotease enzyme by dialysis implant assay, value is relative to activity of CGS-27023 (75+/-2) at 25 mg/kg. po; assay type: functional
[16] = In vivo inhibition of Matrix metalloprotease enzyme by Sponge-wrapped cartilage assay, compared to activity of RS-130830 (inactive) at 5 mg/kg. po. qd; assay type: functional
[17] = In vivo inhibitory activity against Matrix metalloprotease enzyme by dialysis implant assay, value is relative to activity of CGS-27023 (51+/-3) at 25 mg/kg. po; assay type: functional
[18] = In vivo inhibitory activity against Matrix metalloprotease enzyme by dialysis implant assay, value is relative to activity of CGS-27023 (62+/-5) at 25 mg/kg. po; assay type: functional
Rattus norvegicus = experiment: In vivo inhibition of by Matrix metalloprotease enzyme Sponge-wrapped cartilage assay at 5 mg/kg. po. bid; assay type: functional
Oryctolagus cuniculus = experiment: Effect of compound on cartilage in surgically induced osteoarthritis (OA) model in rabbit at 25 mg/kg; assay type: functional
Summary of the method: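 Rabbits had anterior cruciate ligament transection plus meniscectomy in one knee, with sham surgery on the contralateral knee. From day 10 after surgery, groups of 12 were dosed once daily by oral gavage with vehicle, test compound or the RS-130830 reference for 4 weeks. Knee joints were then collected and scored for gross pathological changes by blinded investigators.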

[19] = In vivo inhibitory activity against Matrix metalloprotease enzyme by dialysis implant assay, value are relative to activity of CGS-27023 (73+/-4) at 25 mg/kg. po; assay type: functional
[20] = In vivo inhibition of Matrix metalloprotease enzyme by Sponge-wrapped cartilage assay, value are relative to activity of CGS-27023 (33+/-2) at 25 mg/kg. po. bid; assay type: functional
[21] = In vivo inhibition of Matrix metalloprotease enzyme by Sponge-wrapped cartilage assay, value is relative to activity of CGS-27023 (39+/-3) at 25 mg/kg. po. bid; assay type: functional
[22] = In vivo inhibitory activity against Matrix metalloprotease enzyme by dialysis implant assay, value is relative to activity of CGS-27023 (42+/-2) at 25 mg/kg. po; assay type: functional
[23] = In vivo inhibitory activity against Matrix metalloprotease enzyme by dialysis implant assay, value is relative to activity of CGS-27023 (54+/-2) at 25 mg/kg. po; assay type: functional
[24] = In vivo inhibition of Matrix metalloprotease enzyme by Sponge-wrapped cartilage assay, value is relative to activity of RS-130830 (27+/-3) at 10 mg/kg. po. bid; assay type: functional
[25] = In vivo inhibitory activity against Matrix metalloprotease enzyme by dialysis implant assay, value is relative to activity of CGS-27023 (64+/-2) at 25 mg/kg. po; assay type: functional
[26] = In vivo inhibition of Matrix metalloprotease enzyme by Sponge-wrapped cartilage assay, value are relative to activity of RS-130830 (27+/-3) at 10 mg/kg. po. bid; assay type: functional
[27] = In vivo inhibitory activity against Matrix metalloprotease enzyme by dialysis implant assay, value is relative to activity of CGS-27023 (68+/5-) at 25 mg/kg. po; assay type: functional

SMILES: O=C(NO)C1(S(=O)(=O)c2ccc(Oc3ccc(Cl)cc3)cc2)CCNCC1
IC50 [1]: 2 nM
IC50 [4]: 848 nM
IC50 (Collagenase 3): 2 nM
IC50 (Interstitial collagenase): 1260 nM

SMILES: Cc1ccc(CN2CCC(C(=O)NO)(S(=O)(=O)c3ccc(OCc4ccc(Cl)cc4)cc3)CC2)cc1
IC50 (Collagenase 3): 6 nM

SMILES: COc1ccc(S(=O)(=O)C2(C(=O)NO)CCN(C3CCCCCCC3)CC2)cc1
inhibition in vivo at 25 mg/kg [8]: 71%
inhibition [2]: 22%

SMILES: CCCCOc1ccc(S(=O)(=O)C2(C(=O)NO)CCOCC2)cc1
IC50 [1]: 9.2 nM
IC50 [4]: 177 nM
IC50 (Collagenase 3): 1.4 nM
IC50 (Interstitial collagenase): 1380 nM

SMILES: COc1ccc(S(=O)(=O)C2(C(=O)NO)CCN(C(C)(C)C)CC2)cc1
inhibition [6]: 59%
inhibition [2]: 9%

SMILES: CCN1CCC(C(=O)NO)(S(=O)(=O)c2ccc(Oc3ccc(Cl)cc3)cc2)CC1
IC50 [1]: 1 nM
inhibition in vivo at 10 mg/kg [9]: 75%
inhibition in vivo at 25 mg/kg [10]: 90%
IC50 (Collagenase 3): 1 nM

SMILES: CCCCOc1ccc(S(=O)(=O)C2(C(=O)NO)CCN(Cc3ccc(Cl)c(Cl)c3)CC2)cc1
IC50 [1]: 20 nM
inhibition [2]: 57%
IC50 (Collagenase 3): 5 nM
inhibition in vivo at 25 mg/kg [11]: 14%

SMILES: CCCCOc1ccc(S(=O)(=O)C2(C(=O)NO)CCN(Cc3ccc(OCCN4CCCCC4)cc3)CC2)cc1
inhibition in vivo at 5 mg/kg [13]: 56%
inhibition in vivo at 10 mg/kg [14]: 67%
inhibition in vivo at 25 mg/kg [15]: 98%
inhibition in vivo at 5 mg/kg [16]: 33%

SMILES: O=C(NO)C1(CS(=O)(=O)c2ccc(Oc3ccc(Cl)cc3)cc2)CCOCC1 [CTS-1027]
IC50 [4]: 176 nM
inhibition in vivo at 5 mg/kg (Rattus norvegicus): 20%
gross pathology score at 25 mg/kg (Oryctolagus cuniculus): 7.9 score
IC50 (Interstitial collagenase): 233 nM

SMILES: COc1ccc(CN2CCC(C(=O)NO)(S(=O)(=O)c3ccc(Oc4ccc(Cl)cc4)cc3)CC2)cc1
IC50 [4]: 492 nM
inhibition in vivo at 25 mg/kg [19]: 93%
IC50 (Interstitial collagenase): 490 nM

SMILES: COc1ccc(S(=O)(=O)C2(C(=O)NO)CCN(Cc3ccc4ccccc4c3)CC2)cc1
inhibition in vivo at 25 mg/kg [20]: 14%
inhibition in vivo at 25 mg/kg [17]: 62%

SMILES: COc1ccc(S(=O)(=O)C2(C(=O)NO)CCN(Cc3ccc(Cl)c(Cl)c3)CC2)cc1
IC50 [1]: 6 nM
IC50 (Collagenase 3): 2 nM
inhibition in vivo at 25 mg/kg [17]: 47%

SMILES: CCCCOc1ccc(S(=O)(=O)C2(C(=O)NO)CCN(CC)CC2)cc1
inhibition in vivo at 10 mg/kg [24]: 34%
inhibition [2]: 51%
inhibition in vivo at 25 mg/kg [25]: 64%
IC50 (Collagenase 3): 2 nM

SMILES: COc1ccc(S(=O)(=O)C2(C(=O)NO)CCN(Cc3ccc(-c4ccccc4)cc3)CC2)cc1
IC50 [1]: 13 nM
IC50 [4]: 610 nM
inhibition in vivo at 25 mg/kg [27]: 29%
IC50 (Collagenase 3): 3 nM
IC50 (Interstitial collagenase): 1330 nM

SMILES: COc1ccc(S(=O)(=O)C2(C(=O)NO)CCN(CC=C(C)C)CC2)cc1
inhibition [2]: 49%
inhibition in vivo at 25 mg/kg [27]: 57%

Now from value to compound, other results behind:

IC50 [1]: 10 nM
SMILES: COc1ccc(S(=O)(=O)C2(C(=O)NO)CCN(Cc3ccccc3)CC2)cc1

IC50 (Collagenase 3): 4 nM
SMILES: COc1ccc(S(=O)(=O)C2(C(=O)NO)CCN(CCCOc3ccccc3)CC2)cc1
inhibition [2]: 50%
inhibition in vivo at 25 mg/kg [3]: 28%

IC50 [1]: 9 nM
SMILES: COc1ccc(S(=O)(=O)C2(C(=O)NO)CCN(Cc3cccc(OC)c3)CC2)cc1
inhibition in vivo at 25 mg/kg [5]: 70%

inhibition [6]: 56%
SMILES: CCCCN1CCC(C(=O)NO)(S(=O)(=O)c2ccc(OC)cc2)CC1
inhibition [2]: 15%
inhibition in vivo at 25 mg/kg [7]: 56%

IC50 [1]: 16 nM
IC50 (Collagenase 3): 2 nM
SMILES: COc1ccc(S(=O)(=O)C2(C(=O)NO)CCN(Cc3ccc(F)cc3)CC2)cc1
inhibition in vivo at 25 mg/kg [7]: 83%

IC50 [1]: 3 nM
SMILES: CCCCOc1ccc(S(=O)(=O)C2(C(=O)NO)CCN(Cc3cccc(OC)c3)CC2)cc1
inhibition in vivo at 25 mg/kg [12]: 82%

IC50 [1]: 10 nM
IC50 (Collagenase 3): 2 nM
SMILES: COc1ccc(S(=O)(=O)C2(C(=O)NO)CCN(Cc3ccc(Br)cc3)CC2)cc1
inhibition [2]: 71%
inhibition in vivo at 25 mg/kg [17]: 51%

IC50 (Collagenase 3): 2 nM
SMILES: COc1ccc(CCN2CCC(C(=O)NO)(S(=O)(=O)c3ccc(OC)cc3)CC2)cc1
inhibition in vivo at 25 mg/kg [18]: 48%
inhibition [2]: 53%

IC50 [1]: 3 nM
IC50 (Collagenase 3): 3 nM
SMILES: COc1ccc(S(=O)(=O)C2(C(=O)NO)CCN(Cc3ccc(OCCN4CCCCC4)cc3)CC2)cc1
inhibition in vivo at 25 mg/kg [21]: 56%
inhibition in vivo at 25 mg/kg [22]: 53%

IC50 [1]: 5 nM
SMILES: CCCCOc1ccc(S(=O)(=O)C2(C(=O)NO)CCN(CCOc3ccccc3)CC2)cc1
inhibition in vivo at 25 mg/kg [23]: 29%

IC50 [1]: 26 nM
IC50 (Collagenase 3): 3 nM
SMILES: COc1ccc(S(=O)(=O)C2(C(=O)NO)CCN(CCOc3ccccc3)CC2)cc1
inhibition in vivo at 25 mg/kg [23]: 6%

IC50 (Collagenase 3): 9 nM
SMILES: COc1ccc(S(=O)(=O)C2(C(=O)NO)CCN(CCc3ccccc3)CC2)cc1
inhibition in vivo at 25 mg/kg [18]: 68%

IC50 [1]: 6 nM
SMILES: COc1ccc(S(=O)(=O)C2(C(=O)NO)CCN(Cc3ccc(-c4ccccn4)cc3)CC2)cc1
inhibition in vivo at 25 mg/kg [11]: 78%

IC50 [1]: 4 nM
IC50 (Collagenase 3): 2 nM
SMILES: CC(C)CCOc1ccc(S(=O)(=O)C2(C(=O)NO)CCN(Cc3ccccc3)CC2)cc1
inhibition in vivo at 10 mg/kg [26]: 34%
inhibition in vivo at 25 mg/kg [11]: 80%
